Data from ChEMBL document CHEMBL4513216, “Probing the Open Global Health Chemical Diversity Library for Multistage-Active Starting Points for Next-Generation Antimalarials” (ACS Infect Dis, 2020).

Experiment: Toxicity liver stage against HepG2, at 10uM
Assay type: cell-based
Design: test concentration 10 uM, cell line HepG2-A16-CD81EGFP
Settings: human, HepG2-A16-CD81EGFP cells; read-out: INHIBITION
Summary of the method: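 Uninfected HepG2-A16-CD81EGFP cells, 3 × 10^3 per well, 1536-well, plated on prespotted compound at 10 μM final, parasite-free screening media added to match infected plates; puromycin 10 μM positive, DMSO 0.5% negative; run in parallel with 48 h PbLuc assay at 37 °C, 5% CO2; viability by CellTiter-Glo luminescence, normalized to controls.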

| Structure (SMILES) | cytotoxicity at 10 µM [%] |
| --- | --- |
| CN1CCN(c2ccncc2S(=O)(=O)N2CCCCC2)CC1 | -6.84 |
| CN1C(=O)CO[C@H](c2ccc(NC(=O)NC(C)(C)C)cc2)[C@H]1CO | -0.973 |
| Cc1cccc2c1nc1n2[C@@H](CNC(=O)c2cnccn2)COC1 | 6.54 |
| CN(C)[C@@H]1CO[C@H](CNC(=O)C2CCCC2)[C@H]1O | -0.321 |
| CC(C)C[C@@H]1N[C@H](C(=O)NC2CCOCC2)Cc2c[nH]c3cccc1c23 | 8.24 |
| CCCNc1ccc(C(=O)NCCc2cccc(OC)c2)cn1 | 0.267 |
| O=C1CCC(c2ccccc2)=NN1CN1CCCCCC1 | -86.3 |
| COc1ccc(CNC(=O)CCc2nnc3ccccn3c2=O)cc1 | -13.5 |
| O=C(NC1CC1)C1CN(C(=O)c2cnccn2)C1 | -10.2 |
| O=S(=O)(NCC1CCN(c2cnccn2)CC1)c1cccs1 | 6.28 |
| CN1CCCC(C(=O)N2CCC(Oc3ccccn3)CC2)C1 (configuration not stated) | -5.15 |
| COCCN(Cc1ccoc1)S(=O)(=O)c1cccc(C(F)(F)F)c1 | 3.17 |
| CCc1nc(-c2noc3ccc(C(=O)NCCN(C)C)cc23)co1 | -150 |
| CN(C)C(=O)CO[C@@H]1CN(Cc2ccccc2)[C@@H]2CCCO[C@@H]21 | 3.09 |
| Cn1ncc2c1NC(=O)CC2c1c(Cl)cccc1Cl (configuration not stated) | 55.1 |
| Cn1nnnc1SCc1cc2c(cc1Cl)OCO2 | 1.14 |
| O=C(O)CCNC(=O)Cc1csc(-c2cccc(Cl)c2)n1 | 8.32 |
| Cn1ccnc1CN1CCC2(COCCN(Cc3ccsc3)C2)C1 (configuration not stated) | -9.81 |
| Cc1oncc1C(=O)N1CCC2(CCN(Cc3ccccn3)C2=O)C1 (configuration not stated) | -11.4 |
| Cc1ccsc1C(=O)N1CC(C(=O)N2CCOCC2)C2(CCOCC2)C1 (configuration not stated) | 1.47 |
| Cc1ccc(Cl)cc1NCc1nc2n(n1)CCCCC2 | 5.89 |
| CCN(CC)c1nc(C)cc(C(=O)Nc2cccc(C(N)=O)c2)n1 | 14.9 |
| Cc1cn[nH]c1C1COCCN1Cc1ccsc1 (configuration not stated) | 2.56 |

| Structure (SMILES) | cytotoxicity at 10 µM [%] |
| --- | --- |
| CN(C)c1cccc(C(=O)N2CCn3c(nnc3C3CC3)C2)c1 | 0.7 |
| O=C(c1ccncc1)N1CCC2(COc3ncccc3S(=O)(=O)N2)C1 (configuration not stated) | 9.62 |
| CC(C)c1cc(Br)ccc1NC(=O)NCC(O)CO (configuration not stated) | 9.45 |
| OCCN(Cc1ccno1)Cc1cc(Br)ccc1F | 6 |
| Cc1ccc(OCc2cccc(C(=O)N(C)CCC#N)c2)cn1 | -3.3 |
| CCC1CCCCN1C(=O)CCn1cnc2sccc2c1=O (configuration not stated) | -9.79 |
| O=C1NCCCCC1Sc1ccc(F)c(F)c1 (configuration not stated) | 5.58 |
| N#CC1COCCN1C(=O)c1cccc2cc[nH]c12 (configuration not stated) | 7.1 |
| Cc1ccc(-c2cc(CS(=O)(=O)NC3CCCNC3=O)on2)cc1 (configuration not stated) | -172 |
| O=C(c1cc(F)cc(F)c1)N1CCC(O)(C(F)(F)F)CC1 | 7.08 |
| COC(=O)C(C)(C)NC(=O)c1cnc(C(C)(C)C)s1 | 3.87 |
| CNC(=O)c1cccc(NCC(=O)Nc2cc(C)nn2C)c1C | -1.49 |
| CCc1nc(CCNc2ncccn2)sc1C | 14.4 |
| O=C(CCNCc1cccc2c1OCCCO2)NC1CCCC1 | 0.66 |
| CC(NC(=O)NCCC(=O)OC(C)(C)C)c1nncn1C (configuration not stated) | 2.49 |
| CCCS(=O)(=O)CCN1CCN(c2cc(F)ccc2F)CC1 | -10 |
| O=c1c2sccc2ncn1CC(O)CN1CCOCC1 (configuration not stated) | 7.27 |
| Cc1cc(C(=O)NCC(O)c2c(Cl)cccc2Cl)nn1C (configuration not stated) | -9.38 |
| NC(=O)CC1CCN(C(=O)NCC2(c3ccccc3F)CC2)CC1 | 35.2 |
| Cc1cc(C)c(CNC(=O)N2CCC(N3CCNC3=O)CC2)c(=O)[nH]1 | 4.16 |
| CC(=O)NC1CCN(c2c(C#N)cnc3c(C)cc(F)cc23)CC1 | 7.72 |
| Cn1cc(C(=O)N2CCN(Cc3ccccn3)CC2)ccc1=O | 6.85 |
| COc1ccnc(N2CCN(C(=O)c3cc(C4CC4)[nH]n3)CC2)n1 | 6.85 |

| Structure (SMILES) | cytotoxicity at 10 µM [%] |
| --- | --- |
| Cc1ccc2c(c1)C(NCc1nnc3n1CCCCC3)CCCO2 (configuration not stated) | -3.39 |
| COC(=O)C(C)(C)NC(=O)C1CC(=O)N(CC2CC2)C1 (configuration not stated) | -142 |
| Cc1ncsc1C(=O)Nc1ccccn1 | 11.3 |
| CCCS(=O)(=O)NC1CCN(c2cccc(F)c2C#N)CC1 | -5.6 |
| COc1cc2c(cc1OC)S(=O)(=O)N(Cc1cnn(C)c1)C2=O | 12.6 |
| Cc1cc(=O)n(C)cc1NC(=O)Cc1cccc(F)c1 | -3.86 |
| CC(C)(C)CCCC(=O)NS(=O)(=O)CC1CC1 | -6.19 |
| O=C(CSc1ccccc1)N1CCC(N2CCCCC2=O)CC1 | 11.2 |
| CCN(Cc1ccoc1)C(C(N)=O)c1ccc(Br)cc1 (configuration not stated) | -5.5 |
| CCN(CCC(=O)OC)C(=O)c1cccc(Cn2nc(C)cc2C)c1 | 7.59 |
| Cc1ccc(N2CCC(C(=O)NC3CCc4nccn4C3)CC2)nc1 (configuration not stated) | -7.39 |
| CC(=O)N1CCC[C@H]1C(=O)NCCCN(C(C)C)S(C)(=O)=O | -13 |
| CN(C)c1cc2c(nn1)CCN(C(=O)c1cc3ccccc3o1)C2 | -5.39 |
| Cc1ncsc1C(=O)NCCN1CCCCCC1=O | 12.1 |
| COc1ncccc1NC(=O)NC(CCCO)c1ccccc1 (configuration not stated) | 11.2 |
| Cc1cc(F)ccc1N1CCCC(Nc2nccn3cnnc23)C1=O (configuration not stated) | -6.62 |
| O=C(Cc1cccc(F)c1)NCCNS(=O)(=O)C1CCCC1 | 3.61 |
| Nc1cc2c(nn1)CCN(C(=O)c1csc(-c3cccs3)n1)C2 | -1.32 |
| Cc1nsc(N2CCN(C(=O)Nc3ccc4[nH]ccc4c3)CC2)n1 | 4.52 |
| CCc1nnc2n1CCN(C(=O)c1ccc3c(c1)NC(=O)CO3)C2 | 1.24 |
| CCc1ccc(S(=O)(=O)Nc2cn(C)cc(Br)c2=O)cc1 | -10.8 |
| CCOCC1CN(C(=O)Cc2cccs2)Cc2ccnn2C1 (configuration not stated) | -78.7 |
| Cc1cccc(C(=O)N2CCCn3c(CN4CCCCC4)nnc3C2)c1 | -84 |

| Structure (SMILES) | cytotoxicity at 10 µM [%] |
| --- | --- |
| CCCN1CCC(N2CCC(Cn3cc(CC(C)O)nn3)CC2)CC1 (configuration not stated) | -1.89 |
| CC(C)[C@H](Nc1cc(-c2ccncc2)nc2ccnn12)C(N)=O | 0.782 |
| Cc1nc(N2CCCC2C(=O)NC(C)(C)CO)nc2ccccc12 (configuration not stated) | 0.215 |
| Cc1n[nH]c(C)c1Sc1ccccc1NC(=O)N1CCOCC(O)C1 (configuration not stated) | -2.42 |
| CC(=O)NCCCc1ncnn1-c1cccc(Cl)c1 | 0.254 |
| CCN(Cc1ccncc1)C1CCCN(Cc2ccc(F)cc2OC)C1 (configuration not stated) | -3.73 |
| CCN(C)C[C@@H]1CN(C(=O)c2cc(C(F)(F)F)n[nH]2)C[C@@H]1CO | -12.1 |
| CN(C)CCN1CC(C(=O)N2CCC(c3cccc(O)c3)CC2)CC1=O (configuration not stated) | 0.0902 |
| CN1CCC(CNC(=O)Cc2ccc(N(C)C)cc2)CC1 | 6.8 |
| CN(Cc1csc(-c2ccccc2)n1)Cc1ncccc1C(=O)O | 6.03 |
| CCn1nc(C)c(C(C)NC(=O)c2cccc(NCC(=O)O)c2)c1C (configuration not stated) | 3.04 |
| COCc1nc(NC(C)Cc2cc(C)n[nH]2)c2cnn(C)c2n1 (configuration not stated) | -10 |
| Cc1cc(NCc2ccc(O)cc2)n2nc(C)cc2n1 | -0.881 |
| COc1cc(C(=O)O)cc(I)c1OCC(=O)NCCc1ccccc1 | -11.9 |
| CC(Cn1cncn1)NCCN1CCc2ccccc21 (configuration not stated) | -3.21 |
| COc1ccc(CNC(=O)CCN2C[C@@H](C)[C@](O)(C3CC3)C2)cc1 | -12.5 |
| COc1cccc([C@@H]2CN(C3CCCC3)C[C@H]2C(=O)O)c1 | -5.89 |
| Cc1ccsc1-c1nccn1CCS(C)(=O)=O | 3.03 |
| OC1(CN2CCCC2)COCCN(c2nccs2)C1 (configuration not stated) | -7.64 |
| C[C@@H]1CN(C(=O)CCN2CCCC2)CC[C@@]1(O)C1CCOCC1 | -5.15 |
| COc1cccc(OCc2cc(C(=O)NC[C@H]3CCCN3)n[nH]2)c1 | -4.9 |
| Cc1c(CN2CCCC(c3[nH]ncc3S(C)(=O)=O)C2)cnn1C (configuration not stated) | 4.69 |
| COCCN1CCC(NCc2ccc(F)cc2F)C1 (configuration not stated) | -2.67 |

| Structure (SMILES) | cytotoxicity at 10 µM [%] |
| --- | --- |
| CCOCCCn1c(NC(=O)c2ccnc(C)n2)nc2ccccc21 | -21.1 |
| Cc1cc(C)n(CC2CCCN2C(=O)c2cccc3c2OCO3)n1 (configuration not stated) | -15.7 |
| c1ncn(CC2CCCCN2Cc2cn3ccsc3n2)n1 (configuration not stated) | -13.9 |
| Cc1noc(C)c1C(=O)N1CCC(Nc2cccnn2)CC1 | -4.48 |
| Cc1nc(C)n(C2CCCN(C(=O)Cc3cn4ccccc4n3)C2)n1 (configuration not stated) | -18.3 |
| O=C(CNCCn1cccn1)NCC1(c2ccccc2)CCOCC1 | -8.27 |
| CCOC1CCN(CC(=O)Nc2oc(C)c3c(C)n[nH]c(=O)c23)CC1 | -14.4 |
| CCCNC(=O)NCc1cccnc1OC | 4.6 |
| COc1cccc(C(=O)NCCCN2CCc3ccccc3C2)c1OC | 6.67 |
| c1cnnc(N2CCCC2CNCc2cnc(N3CCCC3)nc2)c1 (configuration not stated) | 7.96 |
| CO[C@@H]1CC[C@H]2[C@H]1OCCN2Cc1ccc(F)cc1 | 1.82 |
| O=C(Nc1cccnc1)[C@H]1CO[C@H]2CCN(c3ncc(F)cn3)C[C@H]2C1 | -12.8 |
| CC[C@@H]1N(Cc2ccncc2)CCC[C@]12CCC(=O)N2CCOC | 11.5 |
| Cc1ccc(CN2CC[C@H]3C[C@H](C(=O)N(C)C)O[C@H]3C2)cc1 | 1.94 |
| Cc1cc(C(=O)N2C[C@@H]3COC[C@]3(CN(C)C)C2)c(C)o1 | -131 |
| Cn1ccnc1CN1CCC2(CC(=O)N(c3cccc(F)c3)C2)C1 (configuration not stated) | 6.97 |
| CSc1nc(N)c2c(n1)N=C1COC(=O)C1C2c1cccc(O)c1 (configuration not stated) | 32.8 |
| COc1ccc(CNCC2(COc3cccnc3)C[C@@H](O)[C@@H](O)C2)cc1 (some centres not stated) | -57 |
| COc1ccc(OC)c(C2CCN(C(=O)C3CCC(O)CC3)C2)c1 (configuration not stated) | -1.65 |
| CCN(CC)c1ccc(C(=O)N2C[C@H]3CC[C@@H](C2)N(CCOC)C3)cc1 | -12.3 |
